# Publication PMC3377336 (EMBO Molecular Medicine, 2010)
# Structures can show the parent of a compound that is named as a salt. Where two headings read alike, the source gives them in different places.
# What was measured:
# NB TICs [1] = assay: Sphere-formation secondary assay, NB TICs; type: cell-based, human; settings: for Fold difference in potency (EC50, sphere formation) NB TICs vs SKPs: text and legends
# NB67 cells [2] = system: NB67 cells
# NB67 cells [3] = assay: Secondary assay on NB67 TICs; settings: same patient as NB12, 2 years later
# NB12 xenograft tumours [4] = assay: NB12 xenograft tumours in NOD/SCID mice; type: in vivo; settings: 14 days
# NB TICs [5] = assay: Apoptosis: nuclear morphology, sub-2n DNA content, cleaved PARP; type: cell-based, human; settings: 50 nM rapamycin
# Procedure, shortened: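 NB12 cells (40,000) on lysine/laminin-coated chamber slides, treated in duplicate 24 h after plating, then fixed with 4% paraformaldehyde and 0.5 µg/ml Hoechst 33342; nuclei counted in 15 random fields. For DNA content and blots, 200,000 NB TICs per 25 cm2 flask were treated 48 h post-plating. Cells were ethanol-fixed, RNaseA/propidium iodide 1 h 37 °C, flow cytometry. NP-40 lysates were immunoblotted for cleaved PARP.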
# SH-SY5Y cells = assay: alamarBlue dose-response assay; type: cell-based, human; settings: serial dilutions, alamarBlue day 6, read day 7
# NB12 TICs = assay: Cell viability by trypan blue exclusion; type: cell-based, human; settings: 50 nM rapamycin
# NB12 xenograft tumours [6] = assay: Sphere formation of cells re-isolated from treated NB12 xenograft tumours; type: in vivo, NOD/SCID mice; settings: dissociated tumours, methylcellulose, 10 days; 3 mg/kg IP daily
# SMS-KCNR cells = assay: Sphere-formation secondary assay, SMS-KCNR; type: cell-based, human; settings: up to doses of 1 µM
# NB88R2 xenograft tumours = NB88R2 xenograft tumours in NOD/SCID mice; type: in vivo; settings: NB88 tumours; 3 mg/kg IP daily, 14 days
# SK-N-AS cells = assay: alamarBlue dose-response assay; type: cell-based, human; settings: serial dilutions, alamarBlue day 6, read day 7
# [7] = system: p70S6K and S6RP phosphorylation; assay: Immunoblot of mTOR target proteins; type: cell-based, human; settings: 50 nM, 1 h
# SKPs = assay: Sphere-formation secondary assay, SKPs; type: cell-based, human; settings: up to doses of 1 µM
smiles,measurement,setting,value
COc1ccc2c(c[n+](C)c3c4cc5c(cc4ccc23)OCO5)c1OC [Chelerythrine chloride],Selective cytotoxicity for NB TICs (PKC inhibitors),"NB TICs [1]; sphere formation, NB TICs vs SKPs",selectively cytotoxic
COc1cc2c(c(OC)c1OC)-c1ccc(OC)c(=O)cc1[C@@H](NC(C)=O)CC2 [Colchicine],Cytotoxicity to NB67 cells,NB67 cells [2],not cytotoxic
CO[C@H]1C=C[C@@]23c4cc5c(cc4CN(C[C@@H]2O)[C@H]3C1)OCO5 [Crinamine],"Fold difference in potency (EC50, sphere formation) NB TICs vs SKPs",NB TICs [1],> 50 fold
C=C1C(=O)O[C@H]2[C@H]1CC/C(C)=C/CC[C@@]1(C)O[C@@H]21 [Parthenolide],"Fold difference in potency (EC50, sphere formation) NB TICs vs SKPs",NB TICs [1],3-50 fold
COc1cc([C@@H]2c3cc4c(cc3[C@H](O)[C@H]3COC(=O)[C@H]23)OCO4)cc(OC)c1OC [Podophyllotoxin],Cytotoxicity to NB67 cells,NB67 cells [2],not cytotoxic
CCN(CC)CCCC(C)Nc1c2ccc(Cl)cc2nc2ccc(OC)cc12 (stereo not drawn) [Quinacrine dihydrochloride],"Fold difference in potency (EC50, sphere formation) NB TICs vs SKPs",NB TICs [1],3-50 fold
COc1cc([C@@H]2c3cc4c(cc3[C@@H](O[C@@H]3O[C@@H]5CO[C@@H](c6cccs6)O[C@H]5[C@H](O)[C@H]3O)[C@H]3COC(=O)[C@H]23)OCO4)cc(OC)c1O [Teniposide],"Fold difference in potency (EC50, sphere formation) NB TICs vs SKPs",NB TICs [1],> 10 fold
CC[C@]1(O)C[C@@H]2CN(CCc3c([nH]c4ccccc34)[C@@](C(=O)OC)(c3cc4c(cc3OC)N(C)[C@H]3[C@@](O)(C(=O)OC)[C@H](OC(C)=O)[C@]5(CC)C=CCN6CC[C@]43[C@@H]65)C2)C1 [Vinblastine sulfate],"Fold difference in potency (EC50, sphere formation) NB TICs vs SKPs",NB TICs [1],> 10 fold
same,Cytotoxicity to NB67 cells,NB67 cells [3],not cytotoxic
same,Reduction of tumour weight relative to vehicle-treated controls,NB12 xenograft tumours [4]; 0.25 mg/kg IP daily,43.4%
CC[C@]1(O)C[C@H]2CN(CCc3c([nH]c4ccccc34)[C@@](C(=O)OC)(c3cc4c(cc3OC)N(C=O)[C@H]3[C@@](O)(C(=O)OC)[C@H](OC(C)=O)[C@]5(CC)C=CCN6CC[C@]43[C@@H]65)C2)C1 [Vincristine sulfate],Cytotoxicity to NB67 cells,NB67 cells [3],not cytotoxic
CO[C@H]1C[C@@H]2CC[C@@H](C)[C@@](O)(O2)C(=O)C(=O)N2CCCC[C@H]2C(=O)O[C@H]([C@H](C)C[C@@H]2CC[C@@H](O)[C@H](OC)C2)CC(=O)[C@H](C)/C=C(\C)[C@@H](O)[C@@H](OC)C(=O)[C@H](C)C[C@H](C)/C=C/C=C/C=C/1C [rapamycin],Apoptosis in NB12 and NB122R cells,NB TICs [5],induced features of apoptosis
same,"Sensitivity of SH-SY5Y cells, alamarBlue assay",SH-SY5Y cells,not effective
same,Time to decrease of cell viability (trypan blue exclusion),NB12 TICs,24 h
same,Reduction of sphere-forming ability in treated tumours,NB12 xenograft tumours [6],7.75 fold
same,Reduction of tumour weight relative to vehicle-treated controls,NB12 xenograft tumours [4]; 3 mg/kg IP daily,82.6%
same,Effect on sphere formation of SMS-KCNR cells,SMS-KCNR cells,little effect
same,Reduction of tumour weight relative to vehicle-treated controls,NB88R2 xenograft tumours,74.0%
same,"Sensitivity of SK-N-AS cells, alamarBlue assay",SK-N-AS cells,not effective
same,Phosphorylation of p70S6K and S6RP,[7],rapidly inhibited
same,Effect on sphere formation of SKPs,SKPs,little effect
